Sampled rows, rich in hits. Any-hit rate of the full collection: about 1.4%.
IDE cell activ = IDE (human) activation, cell-based; HEK cells, FAbeta-B cleavage, fluorescence polarization; 0% vehicle, 100% cell-free pure enzyme wells; 0.073% of 340,000 active; activation, % at 5.96 µM; AID 493087; P14735;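 active = activation above the mean of all tested compounds plus 3 SD, set per screening campaign, cut at about 17% in these data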
IDE cell inh = inhibitors of human insulin-degrading enzyme in cells | P14735 | HEK cells, FAbetaB cleavage, fluorescence polarization | inhibition, % at 5.59 µM | 0.41% of 320,000 active | AID 434962;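 active = percent inhibition above the average of all tested compounds plus 3 SD, set per screening campaign, cut at about 16% in these data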;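 also: IDE supplied by intact live HEK cells; FP after avidin binding of uncleaved biotin substrate so inhibition keeps polarization high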
HNF4A DNA FP = change in binding of human HNF4 alpha to DNA | activity change, % at 10 µM | 0.3% of 360,000 active | HNF4a-FITC DNA binding, fluorescence polarization, 1 h; in the data active = activity change above about 30%, passing the limit was not always enough
Target sequence (P41235 whole entry, looked up): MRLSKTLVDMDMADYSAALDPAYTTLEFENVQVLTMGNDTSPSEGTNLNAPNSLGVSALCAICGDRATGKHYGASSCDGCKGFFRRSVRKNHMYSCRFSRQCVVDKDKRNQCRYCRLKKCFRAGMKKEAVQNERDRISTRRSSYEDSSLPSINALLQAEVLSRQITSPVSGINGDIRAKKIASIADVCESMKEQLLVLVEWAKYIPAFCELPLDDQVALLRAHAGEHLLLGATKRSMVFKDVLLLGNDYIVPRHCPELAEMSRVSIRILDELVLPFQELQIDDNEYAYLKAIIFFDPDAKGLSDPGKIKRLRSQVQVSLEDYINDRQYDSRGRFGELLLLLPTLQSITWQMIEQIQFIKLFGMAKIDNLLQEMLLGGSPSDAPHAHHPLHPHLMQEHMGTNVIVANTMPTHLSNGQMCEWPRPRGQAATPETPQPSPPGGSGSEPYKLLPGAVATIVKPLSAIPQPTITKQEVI
TPT1 inhibitor = blocks Candida albicans tRNA 2'-phosphotransferase; recombinant caTPT1, FP RNA substrate dephosphorylation; AID 1962; inhibition, % at 5 µM; 0.81% of 300,000 active;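 active = inhibition above the mean of all tested compounds plus 3 SD, set per screening campaign, cut at about 24% in these data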
CSN deneddyl inh = blocks human CSN-mediated cullin deneddylation | Purified CSN, SCF-Nedd8-OG deneddylation, fluorescence polarization | 0.38% of 360,000 active | inhibition, % at 12.5 µM;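 active = pattern-corrected inhibition above about 35%, with an unprinted fluorescence ratio check between 0.5 and 1.5, limit read from the data, passing the limit was not always enough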
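Assay system: purified human Csn5 enzyme expressed in HEK293T cells; Input: 0.24 nM Csn5 enzyme, final concentration; Reagent: 10 nM SCFSkp2-Nedd8OG; Compound dosing: 12.5 µM single point; Times: reaction 90 min, room temperature; Technique: fluorescence polarization readout.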
Large screens that a line does not name were inactive.

Cc1[nH]c(=O)[nH]c(=O)c1CSCC(=O)OCC(=O)Nc1ccccn1	CSN deneddyl inh 94
Cc1ccc(C)c(OCc2cc(C(=O)NC(c3ccccn3)C(F)(F)F)no2)c1 (stereo not drawn)	none
O=C(NS(=O)(=O)Nc1ccccc1)C1=C(N2CCCC2)COC1=O	IDE cell activ 33.9 (no result: TPT1 inhibitor)
O=C(O)c1ccc(COc2ccccc2/C=C2/NC(=O)N(c3cccc(Cl)c3)C2=O)cc1	CSN deneddyl inh 45
Brc1ccc2c(c1)C(c1ccc(N3CCOCC3)cc1)=NNC(c1cccs1)=N2	HNF4A DNA FP 37.3
CC(=O)OCCc1c2ccccc2c(CCCN(C)C)c2ccccc12	HNF4A DNA FP 131.7, CSN deneddyl inh 70.6
COc1ccc(S(=O)(=O)NCc2cccnc2)cc1OC	HNF4A DNA FP 46.1
O=C(N/N=C/c1sc(N2CCOCC2)nc1-c1ccccc1)c1ccccc1Cl	none
COc1ccccc1NC(=O)N1CCC(NC(=O)C(Cc2ccccc2F)NC(C)=O)CC1 (stereo not drawn)	none
COc1cccc(Cl)c1NC(=O)N1CCN(c2ccnc3cc(Cl)ccc23)CC1	IDE cell inh 26.5
CC1(C)C=Cc2c(ccc3c2OC[C@H](c2ccc(O)cc2O)C3)O1	IDE cell activ 17.7 (no result: TPT1 inhibitor)
CCOc1ccc(N2C(=O)c3ccc(C(=O)OCC(=O)N(CC)C4CCS(=O)(=O)C4)cc3C2=O)cc1 (stereo not drawn)	none
CCCCCCc1cc2cc(C(=O)NCc3ccccc3)c(=N)oc2cc1O	CSN deneddyl inh 54
O=C(O)c1cccc(-n2cccc2/C=C2/NC(=O)N(c3cccc(Cl)c3)C2=O)c1	CSN deneddyl inh 35
COC(=O)c1ccccc1NC(=O)CSc1nnc(C(CO)NC(=O)c2ccccc2Cl)n1C (stereo not drawn)	HNF4A DNA FP 37.3
c1ccc2c(c1)[nH]c1c(N3CCC4(CC3)OCCO4)ncnc12	none
CC(C)NC(=NCc1ccc(Cl)cc1Cl)Nc1ccccc1	none
CCn1c(O)c(/C=N/NC(=O)c2ccncc2)c(=O)n(CC)c1=S	HNF4A DNA FP 77.7 (no result: IDE cell inh, TPT1 inhibitor)
Cc1ccc2nc(-c3ccccn3)c(Nc3ccccc3C)n2c1	HNF4A DNA FP 39
O=C1CCCCC1Sc1nnc(Nc2ccccc2)s1 (stereo not drawn)	CSN deneddyl inh 45.2
COc1ccccc1OCCOc1ccc(/C=C2/C(=N)N3OC(C)=CC3=NC2=O)cc1OC	CSN deneddyl inh 50
Cc1ccccc1CN1C(=O)CN(S(C)(=O)=O)CC1(C)C(=O)Nc1ccc2c(c1)OCCO2 (stereo not drawn)	none (no result: IDE cell activ, IDE cell inh, TPT1 inhibitor)
CCOC(=O)c1c(S(=O)(=O)N2CCN(c3ccc(C(C)=O)cc3)CC2)c(C)n(C)c1C	none
CC(OC(=O)CC1CC2CCC1C2)C(=O)Nc1cccc(S(=O)(=O)N2CCOCC2)c1 (stereo not drawn)	IDE cell activ 18
CCOC(=O)CCC(=O)Nc1ccc([N+](=O)[O-])cc1C	HNF4A DNA FP 30 (no result: IDE cell activ)
S=c1[nH]nc(C2CCCCC2)n1/N=C/c1ccc(Br)cc1	none
COc1cccc2c1C(=O)c1c(O)c3c(c(O)c1C2=O)C[C@@](O)(C(C)=O)C[C@@H]3O[C@H]1C[C@H](N)[C@H](O)[C@H](C)O1	IDE cell activ 18.6 (no result: IDE cell inh, TPT1 inhibitor)
CC(/C=C1\SC(=S)N(NC(=O)c2ccccc2C)C1=O)=C\c1ccccc1	none
CCc1ccc(-n2c(O)c(C=NCCN(CC)CC)c(=O)[nH]c2=O)cc1	CSN deneddyl inh 35.2 (no result: IDE cell inh, TPT1 inhibitor)
Nc1cc(-c2ccccc2)nn1S(=O)(=O)c1ccc(Br)cc1	CSN deneddyl inh active
C=CCCC(=O)N1C[C@@H](CO)[C@@H](NC)C[C@H]1c1ccccc1Br	CSN deneddyl inh 107 (no result: IDE cell activ, IDE cell inh, TPT1 inhibitor)
COc1ccc(-c2nc3cc(NC(=O)c4ccc5c(c4)OCO5)ccc3o2)cc1	none
CN(C)S(=O)(=O)n1cc(/C=C(\NC(=O)c2ccccc2Cl)C(=O)NCCN2CCOCC2)c2ccccc21	none
CC(=O)Nc1cc2c(cc1C(=O)c1ccccc1)OCCO2	IDE cell activ 18
CC(=O)c1ccc(NC(=O)CSc2nnc(-c3ccco3)c(-c3ccco3)n2)cc1	none
CCN(CC)c1ccc(C=Nc2cccc(S(=O)(=O)N3CCOCC3)c2)c(O)c1	none (no result: TPT1 inhibitor)
COCCN1C(=O)CCC1(C)C(=O)NC1CCCCC1 (stereo not drawn)	CSN deneddyl inh 120.8 (no result: IDE cell activ, IDE cell inh, TPT1 inhibitor)
C[n+]1c2cc(N)ccc2cc2ccc(N)cc21	IDE cell activ 39 (no result: IDE cell inh, TPT1 inhibitor)
Cc1cc(=O)oc2cc(OCC(=O)N/N=C/c3ccccc3O)ccc12	CSN deneddyl inh 106
O=C1OC(c2ccc(F)cc2)=C/C1=C\c1ccc([N+](=O)[O-])o1	TPT1 inhibitor 44.5 (no result: IDE cell activ, HNF4A DNA FP, CSN deneddyl inh)
Cc1ccc(CSc2[nH]c(=O)ncc2C)cc1	none
O=C1C=C(c2cccc3c2sc2ccccc23)C[C@@H](c2ccc(Cl)cc2)C1	IDE cell activ 23 (no result: TPT1 inhibitor)
CC(=O)N1CCC(=O)Nc2ccc([N+](=O)[O-])cc21	IDE cell activ 20.1
Cc1ccc(S(=O)(=O)OCCC2=CC(=O)CCN2Cc2ccccc2)cc1	IDE cell activ 21 (no result: TPT1 inhibitor)
CCOC(=O)c1c(-n2c(C)cc(C=O)c2C)sc2c1CCCC2	none
Oc1ccc(Cl)c(CN2CCN(c3ncc(Cc4ccccc4)cn3)CC2)c1	none (no result: IDE cell activ, IDE cell inh, TPT1 inhibitor)
Cc1c(C)n2c(SCC(=O)NCc3ccc4c(c3)OCO4)nnc2[nH]c1=O	CSN deneddyl inh 52
COc1ccccc1/C=N/NC(=O)CC(=O)Nc1ccc(Cl)c(Cl)c1	HNF4A DNA FP 44.4
C=CCN1C(=O)c2ccc(C(=O)OCC(=O)N(CC)C3CCS(=O)(=O)C3)cc2C1=O (stereo not drawn)	IDE cell activ 22 (no result: TPT1 inhibitor)
CCCCN1C(=O)/C(=C/C=C2\Oc3ccccc3N2CC)SC1=S	none (no result: IDE cell inh, TPT1 inhibitor)
O=C(NCc1ccc(F)cc1)c1cccc2c1C(=O)c1ccc(N3CCC(N4CCCCC4)CC3)cc1S2(=O)=O	CSN deneddyl inh 45 (no result: IDE cell activ, IDE cell inh, TPT1 inhibitor)
CCc1ccc(C(=O)CSc2nc(N)cc(=O)[nH]2)cc1	HNF4A DNA FP 49
Cc1sc(-n2c(C)cc(/C=N/n3cnnc3)c2C)c(C#N)c1C	none
C#CCOCCOCCOCCNc1nc(N2CCN(C(=O)CCCCCCCCCCNC(=O)Cn3cc(CCCCCN)nn3)CC2)nc(N2CCN(C(=O)CCCCCCCCCCNC(=O)[C@H](CO)n3cc(CCCCCN)nn3)CC2)n1	HNF4A DNA FP 38
c1ccc2c(CN3CCOCC3)c3ccccc3c(CN3CCOCC3)c2c1	HNF4A DNA FP 31.8
O=c1cc(-c2ccccc2Cl)oc2c(NS(=O)(=O)c3cc(Cl)cc(Cl)c3O)ccc(O)c12	CSN deneddyl inh 47

Screening data (PubChem)
